{
  "source": "paper PMC9509476",
  "about": "(Cell systems, 2022)",
  "key": {"p38 activity": {"tested_on": "p38 activity", "assay": "single-cell p38 activity reporter", "type": "cell-based", "details": "RPE1 p38 reporter; for influence on p38 activity (two-sided t-test): 1 μM, 48 hours", "how_it_was_run": "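RPE1 cells stably carrying a p38 kinase translocation reporter, grown in DMEM/F12 with 10% FBS at 37C, 5% CO2. Plated at 1000 cells/well, then given test compound at 1 or 10 μM for 48 h, 4 wells per concentration. Single-cell activity taken as median cytoplasmic-ring (5-pixel) over nuclear reporter intensity, normalised to same-plate/column DMSO. Significance by t-test or KS test with Benjamini-Hochberg adjustment.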"}, "U2OS": {"tested_on": "U2OS", "assay": "proliferation in U2OS Cell Painting images", "type": "cell-based"}, "PAX8": {"tested_on": "PAX8", "details": "ref PubChem; cited from earlier work"}, "KP230 cells [1]": {"tested_on": "KP230 cells", "details": "10 μM"}, "[2]": {"tested_on": "HEK293, HepG2, A549 cells", "details": "ref PubChem; cited from earlier work"}, "[3]": {"tested_on": "mesenchymal lineage periosteal cells", "assay": "qPCR of Hippo components in murine periosteal cells", "type": "cell-based, mouse", "details": "5μM", "how_it_was_run": "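Periosteal cells from 4-day femoral fracture callus of 3 female 15-week CMV-Cre;R26R-rtTA;tetO-YAPS127A mice (C57Bl/6 background). Cultured in α-MEM with 15% FBS, 1% GlutaMAX and 1% P/S. Test compound given at 5 μM. 1 μM doxycycline for 48 h induced YAPS127A as positive control for YAP1 mRNA.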"}, "native kinases": {"tested_on": "native kinases", "assay": "full KINOMEscan panel", "type": "binding"}, "human CSNK1A1": {"biological_target": "human CSNK1A1 (Homo sapiens, UniProt P48729)", "sequence (P48729 whole entry)": "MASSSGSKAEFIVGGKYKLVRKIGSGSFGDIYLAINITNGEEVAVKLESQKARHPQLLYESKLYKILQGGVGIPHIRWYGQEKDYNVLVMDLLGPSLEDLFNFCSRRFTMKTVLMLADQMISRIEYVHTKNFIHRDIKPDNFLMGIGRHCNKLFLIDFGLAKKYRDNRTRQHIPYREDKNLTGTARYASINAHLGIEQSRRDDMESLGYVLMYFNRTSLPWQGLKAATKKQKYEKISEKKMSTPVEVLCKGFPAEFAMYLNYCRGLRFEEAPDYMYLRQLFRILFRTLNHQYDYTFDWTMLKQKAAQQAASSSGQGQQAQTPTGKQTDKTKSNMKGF", "assay": "CSNK1A1 enzymatic mobility shift assay", "type": "biochemical"}, "PPARG": {"tested_on": "PPARG", "assay": "PPARG", "type": "cell-based", "details": "bladder cancer cell line, absence or presence of Rosiglitazone"}, "YAP1 [4]": {"tested_on": "YAP1", "assay": "YAP1 immunofluorescence and Western blot in H9 hPSCs", "type": "cell-based, human", "details": "H9 cells, 10 μM"}, "HT29 cells": {"tested_on": "HT29 cells", "details": "six hours of treatment, ref Subramanian et al., 2017; cited from earlier work"}, "[5]": {"tested_on": "HT-1080 fibrosarcoma cells", "assay": "proliferation assay", "type": "cell-based", "details": "10 μM every 24 hours for 3 days"}, "KP230 cells [6]": {"tested_on": "KP230 cells", "assay": "proliferation assay", "type": "cell-based, mouse", "details": "10 μM every 24 hours for 3 days"}, "[7]": {"tested_on": "YAP1 target genes (CTGF and CYR61)", "assay": "qPCR of YAP1 and target genes in H9 hPSCs", "type": "cell-based, human", "details": "24 hrs"}, "KP230 cells [8]": {"tested_on": "KP230 cells", "assay": "RNA sequencing and gene set enrichment analysis in KP230 cells", "type": "cell-based, mouse", "details": "10 μM", "how_it_was_run": "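KP230 cells (murine Kras/Trp53 tumour-derived) grown in DMEM with 10% FBS, 1% L-glutamine and 1% P/S at 37C, 5% CO2. Kept at ≤20 passages and about 50% confluence. Treated with 10 μM test compound or an equal volume of DMSO. Total RNA isolated by RNeasy Mini with on-column DNase digestion, then sequenced.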"}, "[9]": {"tested_on": "TC32 human Ewing’s family sarcoma cells", "assay": "proliferation assay", "type": "cell-based", "details": "10 μM every 24 hours for 3 days"}, "Yap1 [10]": {"tested_on": "Yap1", "assay": "qRT-PCR of Yap1 and sarcoma target genes in KP230 cells", "type": "cell-based, mouse"}, "A375 cells": {"tested_on": "A375 cells", "details": "6 and 24 hours, ref Subramanian et al., 2017; cited from earlier work"}, "[11]": {"tested_on": "KP230, TC32, STS-109, HT-1080, HCT-116 cells", "assay": "trypan blue staining for toxicity", "type": "cell-based", "details": "10 μM, any of the cell lines tested"}, "STS-109 human UPS cells": {"tested_on": "STS-109 human UPS cells", "assay": "proliferation assay", "type": "cell-based", "details": "10 μM daily for 8 days"}, "[12]": {"tested_on": "HCT-116 colon cancer cells", "assay": "proliferation assay", "type": "cell-based", "details": "10 μM every 24 hours for 3 days, YAP1-independent line"}, "YAP1 [13]": {"tested_on": "YAP1", "assay": "YAP1-responsive TEAD luciferase reporter assay in HEK-293 cells", "type": "cell-based", "details": "10μM, 48h of YAP overexpression"}, "TEAD-YAP interaction": {"tested_on": "TEAD-YAP interaction", "details": "HEK-TIYL cells; ref PubChem; cited from earlier work"}, "Yap1 [14]": {"tested_on": "Yap1", "assay": "Yap1 Western blot and immunofluorescence in KP230 cells", "type": "cell-based, mouse", "details": "10 μM daily"}},
  "data": [
    {"smiles": "Nc1nc(Nc2ccccc2)nc2c1ncn2C1OC(CO)C(O)C1O", "note": "(stereo not drawn) [BRD-A64933752]", "values": [
      {"measurement": "influence on p38 activity (two-sided t-test)", "setting": "p38 activity", "result": "potential inhibitors"}
    ]},
    {"smiles": "CO[C@@H]1CN(C)C(=O)c2ccc(NC(=O)c3ccc(-c4ccccc4)cc3)cc2OC[C@H](C)NC[C@@H]1C", "note": "[BRD-K28862419, N-((3S,6S,7S)-7-methoxy-3,6,9-trimethyl-10-oxo-3,4,5,6,7,8,9,10-octahydro-2H-benzo[k][1]oxa[4,9]diazacyclododecin-13-yl)-[1,1′-biphenyl]-4-carboxamide]", "values": [
      {"measurement": "proliferation in U2OS Cell Painting images", "setting": "U2OS", "result": "−2.0", "unit": "st dev"},
      {"measurement": "PAX8 inhibition", "setting": "PAX8", "result": "inhibits"},
      {"measurement": "KP230 cell viability", "setting": "KP230 cells [1]", "result": "modestly yet significantly reduced"}
    ]},
    {"smiles": "CO[C@@H]1CN(C)C(=O)c2cc(NC(=O)Nc3ccc(C(F)(F)F)cc3)ccc2OC[C@@H](C)NC[C@@H]1C", "note": "[BRD-K34692511, 1-[(4R,7S,8S)-8-methoxy-4,7,10-trimethyl-11-oxo-2-oxa-5,10-diazabicyclo[10.4.0]hexadeca-1(12),13,15-trien-14-yl]-3-[4-(trifluoromethyl)phenyl]urea]", "values": [
      {"measurement": "inhibition of cell proliferation AC50", "setting": "[2]", "result": "none of these impacts"},
      {"measurement": "mRNA levels of Hippo components including Yap1 and Cyr61", "setting": "[3]; 1 and 4 hours", "result": "not at 1 and 4 hours"},
      {"measurement": "mRNA levels of Hippo components including Yap1 and Cyr61", "setting": "[3]; 48 hours", "result": "substantially upregulated"},
      {"measurement": "proliferation in U2OS Cell Painting images", "setting": "U2OS", "result": "none of these impacts"},
      {"measurement": "PAX8 inhibition", "setting": "PAX8", "result": "none of these impacts"}
    ]},
    {"smiles": "CCCCNc1cc(C(=O)O)cc(S(N)(=O)=O)c1Oc1ccccc1", "note": "[BRD-K38197229]", "values": [
      {"measurement": "influence on p38 activity (two-sided t-test)", "setting": "p38 activity", "result": "potential inhibitors"}
    ]},
    {"smiles": "COC1(C[S@@+]([O-])c2ccccc2)CCN(CCc2c[nH]c3ccc(F)cc23)CC1", "note": "[BRD-K52394958]", "values": [
      {"measurement": "influence on p38 activity (alternative statistical test)", "setting": "p38 activity", "result": "identified via an alternative statistical test"}
    ]},
    {"smiles": "C[C@@H]1CN([C@@H](C)CO)C(=O)CCCn2nncc2CO[C@@H]1CN(C)C(=O)Nc1ccnc(N2CCOCC2)c1", "note": "[BRD-K65952656]", "values": [
      {"measurement": "binding to native kinases in full KINOMEscan panel", "setting": "native kinases", "result": "failed to bind any native kinases"},
      {"measurement": "IC50", "setting": "human CSNK1A1; read-out: inhibition of CSNK1A1 IC50", "result": 12, "unit": "µM"}
    ]},
    {"smiles": "CCc1cc(-c2n[nH]c(C)c2-c2ccc3c(c2)OCCO3)c(O)cc1O", "note": "[CCT018159]", "values": [
      {"measurement": "effect in PPARG (FABP4) reporter assay", "setting": "PPARG", "result": "Inhibitors"}
    ]},
    {"smiles": "c1ccc(CNc2ncnc3ccccc23)cc1", "note": "[NB4A, N-Benzylquinazolin-4-amine]", "values": [
      {"measurement": "YAP1 nuclear localization", "setting": "YAP1 [4]; 24 hours", "result": "increased"},
      {"measurement": "YAP1 S127 phosphorylation", "setting": "YAP1 [4]; 24 hrs", "result": "reduced"},
      {"measurement": "total YAP1 protein levels", "setting": "YAP1 [4]; 24 hrs", "result": "decreasing"},
      {"measurement": "TAZ mRNA z-score", "setting": "HT29 cells", "result": 2.04},
      {"measurement": "YAP1 mRNA z-score", "setting": "HT29 cells", "result": 3.16},
      {"measurement": "proliferation of HT-1080 cells", "setting": "[5]", "result": "did not affect"},
      {"measurement": "proliferation of KP230 cells", "setting": "KP230 cells [6]", "result": "inhibited"},
      {"measurement": "YAP1 mRNA expression", "setting": "[7]", "result": "did not affect"},
      {"measurement": "expression of YAP1 target genes (CTGF and CYR61)", "setting": "[7]; dose-dependent", "result": "increased"},
      {"measurement": "epithelial-mesenchymal transition, angiogenesis and glycolysis pathways (GSEA)", "setting": "KP230 cells [8]", "result": "down-regulated"},
      {"measurement": "interferon alpha and gamma response pathways (GSEA)", "setting": "KP230 cells [8]", "result": "up-regulated"},
      {"measurement": "proliferation of TC32 cells", "setting": "[9]", "result": "inhibited"},
      {"measurement": "transcription of Yap1, its sarcoma target genes (Foxm1, Ccl2, Hbegf, Birc5, Rela) and Amot", "setting": "Yap1 [10]", "result": "did not directly alter"},
      {"measurement": "YAP1 mRNA z-score", "setting": "A375 cells", "result": "~ −0.7"},
      {"measurement": "overt toxicity by trypan blue staining", "setting": "[11]", "result": "did not exhibit overt toxicity"},
      {"measurement": "proliferation of STS-109 cells", "setting": "STS-109 human UPS cells", "result": "did not affect"},
      {"measurement": "proliferation of HCT-116 cells", "setting": "[12]", "result": "did not affect"},
      {"measurement": "effect in YAP1-responsive reporter assay", "setting": "YAP1 [13]", "result": "no effect"},
      {"measurement": "activity in assay detecting inhibitors of TEAD-YAP interaction", "setting": "TEAD-YAP interaction", "result": "showed activity"},
      {"measurement": "Yap1 nuclear localization", "setting": "Yap1 [14]", "result": "significantly attenuated"},
      {"measurement": "Yap1 protein levels", "setting": "Yap1 [14]; after 72 hours", "result": "reduced"}
    ]},
    {"smiles": "Cc1ccc(-c2nn(C(C)(C)C)c3ncnc(N)c23)cc1", "note": "[PP1]", "values": [
      {"measurement": "effect in PPARG (FABP4) reporter assay", "setting": "PPARG", "result": "reporter activation"}
    ]},
    {"smiles": "CC(C)(C)n1nc(-c2ccc(Cl)cc2)c2c(N)ncnc21", "note": "[PP2]", "values": [
      {"measurement": "effect in PPARG (FABP4) reporter assay", "setting": "PPARG", "result": "reporter activation"}
    ]},
    {"smiles": "CCCCCCCCCCCCCC(=O)O[C@@H]1[C@@H](C)[C@@]2(O)[C@@H](C=C(CO)C[C@]3(O)C(=O)C(C)=C[C@@H]23)[C@@H]2C(C)(C)[C@]12OC(C)=O", "note": "[Phorbol 12-myristate 13-acetate]", "values": [
      {"measurement": "effect in PPARG (FABP4) reporter assay", "setting": "PPARG", "result": "Inhibitors"}
    ]},
    {"smiles": "Fc1ccc(-c2nc3n(c2-c2ccncc2)CCS3)cc1", "note": "[SKF-86002, reference compound]", "values": [
      {"measurement": "inhibitory IC50 concentrations, CSNK1A1", "setting": "human CSNK1A1; at Km ATP", "result": "nanomolar range"}
    ]}
  ]
}
